Results as given in ChEMBL document CHEMBL1124270, “Quinolone antibacterial agents. Synthesis and structure-activity relationships of 8-substituted quinoline-3-carboxylic acids and 1,8-naphthyridine-3-carboxylic acids” (1988).
In brackets after ≈: the same amount, converted by molar mass.

Key:
Format in all cases: functional
[1] = test system: Escherichia coli; assay: Minimum concentration needed to produce linear DNA at an intensity relative to oxolinic at 10 ug/mL in Escherichia coli H560 in vitro.
Outline: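 DNA gyrase cleavage test, run as previously described: end point is the lowest drug level (µg/mL) that yields linear DNA at a band intensity matching oxolinic acid at 10 µg/mL. Values come from duplicate or triplicate experiments and are stated as accurate to ±50%.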

[2] = test system: Escherichia coli; assay: Minimum inhibitory concentration against Escherichia coli H560 in vitro.
[3] = test system: Escherichia coli; assay: Minimum inhibitory concentration against Escherichia coli vogel in vitro.
[4] = test system: Enterobacter cloacae; assay: Minimum inhibitory concentration against Enterobacter cloacae HA 2646 in vitro.
[5] = test system: Klebsiella pneumoniae; assay: Minimum inhibitory concentration against Klebsiella pneumoniae MGH-2 in vitro.
[6] = test system: Mus musculus; assay: In vivo potency against Escherichia coli vogel using mouse protection assay when given perorally; conditions: po, read-out: PD50
[7] = test system: Mus musculus; assay: In vivo potency against Escherichia coli vogel using mouse protection assay when given subcutaneously; conditions: sc, read-out: PD50
[8] = test system: Pseudomonas aeruginosa; assay: Minimum inhibitory concentration against Pseudomonas aeruginosa UI-18 in vitro.
[9] = test system: Providencia rettgeri; assay: Minimum inhibitory concentration against Providencia rettgeri H1771 in vitro.
[10] = test system: Streptococcus pyogenes; assay: Minimum inhibitory concentration against Streptococcus pyogenes C203 in vitro.
[11] = test system: Streptococcus pneumoniae; assay: Minimum inhibitory concentration against Streptococcus pneumoniae SV-1 in vitro.
[12] = test system: Staphylococcus aureus; assay: Minimum inhibitory concentration against Staphylococcus aureus H228 in vitro.
[13] = test system: Staphylococcus aureus; assay: Minimum inhibitory concentration against Staphylococcus aureus UC-76 in vitro.
[14] = test system: Enterococcus faecalis; assay: Minimum inhibitory concentration against Streptococcus faecalis MGH-2 in vitro.

Compound | DNA cleavage conc (gyrase) [1] | MIC [2] | MIC [3] | MIC [4] | MIC [5] | ED50 [6] | ED50 [7] | MIC [8] | MIC [9] | MIC [10] | MIC [11] | MIC [12] | MIC [13] | MIC [14]
NCC1CCN(c2cc3c(cc2F)c(=O)c(C(=O)O)cn3C2CC2)C1 (configuration not stated) | 0.5 µg/mL | 0.006 µg/mL (≈ 0.0174 µM) | 0.05 µg/mL (≈ 0.145 µM) | 0.05 µg/mL (≈ 0.145 µM) | 0.05 µg/mL (≈ 0.145 µM) | > 100 mg/kg | 2 mg/kg | 0.8 µg/mL (≈ 2.32 µM) | 0.2 µg/mL (≈ 0.579 µM) | 0.025 µg/mL (≈ 0.0724 µM) | 0.003 µg/mL (≈ 0.00869 µM) | 0.025 µg/mL (≈ 0.0724 µM) | 0.006 µg/mL (≈ 0.0174 µM) | 0.025 µg/mL (≈ 0.0724 µM)
CCNCC1CCN(c2c(F)cc3c(=O)c(C(=O)O)cn4c3c2OCC4C)C1 (configuration not stated) | 0.5 µg/mL | 0.05 µg/mL (≈ 0.128 µM) | 0.1 µg/mL (≈ 0.257 µM) | 0.2 µg/mL (≈ 0.514 µM) | 0.4 µg/mL (≈ 1.03 µM) | > 100 mg/kg | 11 mg/kg | 0.8 µg/mL (≈ 2.05 µM) | 0.8 µg/mL (≈ 2.05 µM) | 0.05 µg/mL (≈ 0.128 µM) | 0.05 µg/mL (≈ 0.128 µM) | 0.2 µg/mL (≈ 0.514 µM) | 0.025 µg/mL (≈ 0.0642 µM) | 0.1 µg/mL (≈ 0.257 µM)
CC1COc2c(N3CCC(CN)C3)c(F)cc3c(=O)c(C(=O)O)cn1c23 (configuration not stated) | 0.5 µg/mL | 0.05 µg/mL (≈ 0.138 µM) | 0.2 µg/mL (≈ 0.553 µM) | 0.2 µg/mL (≈ 0.553 µM) | 0.4 µg/mL (≈ 1.11 µM) | > 100 mg/kg | – | 1.6 µg/mL (≈ 4.43 µM) | 0.8 µg/mL (≈ 2.21 µM) | 0.025 µg/mL (≈ 0.0692 µM) | 0.025 µg/mL (≈ 0.0692 µM) | 0.2 µg/mL (≈ 0.553 µM) | 0.05 µg/mL (≈ 0.138 µM) | 0.1 µg/mL (≈ 0.277 µM)
CNCC1CCN(c2c(F)cc3c(=O)c(C(=O)O)cn4c3c2OCC4C)C1 (configuration not stated) | 1 µg/mL | 0.2 µg/mL (≈ 0.533 µM) | 0.2 µg/mL (≈ 0.533 µM) | 0.4 µg/mL (≈ 1.07 µM) | 0.4 µg/mL (≈ 1.07 µM) | – | – | 1.6 µg/mL (≈ 4.26 µM) | 3.1 µg/mL (≈ 8.26 µM) | 0.05 µg/mL (≈ 0.133 µM) | 0.1 µg/mL (≈ 0.266 µM) | 0.4 µg/mL (≈ 1.07 µM) | 0.025 µg/mL (≈ 0.0666 µM) | 0.1 µg/mL (≈ 0.266 µM)
CCNCC1CCN(c2c(F)cc3c(=O)c(C(=O)O)cn(C4CC4)c3c2Cl)C1 (configuration not stated) | 0.1 µg/mL | 0.025 µg/mL (≈ 0.0613 µM) | 0.05 µg/mL (≈ 0.123 µM) | 0.05 µg/mL (≈ 0.123 µM) | 0.1 µg/mL (≈ 0.245 µM) | – | – | 0.8 µg/mL (≈ 1.96 µM) | 0.2 µg/mL (≈ 0.49 µM) | 0.006 µg/mL (≈ 0.0147 µM) | 0.003 µg/mL (≈ 0.00736 µM) | 0.013 µg/mL (≈ 0.0319 µM) | 0.003 µg/mL (≈ 0.00736 µM) | 0.013 µg/mL (≈ 0.0319 µM)
O=C(O)c1cn(C2CC2)c2c(Cl)c(N3CCNCC3)c(F)cc2c1=O | 0.5 µg/mL | 0.025 µg/mL (≈ 0.0683 µM) | 0.025 µg/mL (≈ 0.0683 µM) | 0.025 µg/mL (≈ 0.0683 µM) | 0.05 µg/mL (≈ 0.137 µM) | 0.8 mg/kg | 0.4 mg/kg | 0.4 µg/mL (≈ 1.09 µM) | 0.1 µg/mL (≈ 0.273 µM) | 0.2 µg/mL (≈ 0.547 µM) | 0.1 µg/mL (≈ 0.273 µM) | 0.1 µg/mL (≈ 0.273 µM) | 0.05 µg/mL (≈ 0.137 µM) | 0.4 µg/mL (≈ 1.09 µM)
CNCC1CCN(c2cc3c(cc2F)c(=O)c(C(=O)O)cn3C2CC2)C1 (configuration not stated) | 0.5 µg/mL | 0.1 µg/mL (≈ 0.278 µM) | 0.1 µg/mL (≈ 0.278 µM) | 0.2 µg/mL (≈ 0.556 µM) | 0.2 µg/mL (≈ 0.556 µM) | 35 mg/kg | – | 0.8 µg/mL (≈ 2.23 µM) | 0.4 µg/mL (≈ 1.11 µM) | 0.05 µg/mL (≈ 0.139 µM) | 0.05 µg/mL (≈ 0.139 µM) | 0.2 µg/mL (≈ 0.556 µM) | 0.025 µg/mL (≈ 0.0696 µM) | 0.1 µg/mL (≈ 0.278 µM)
Nc1c(N2CCNCC2)c(F)cc2c(=O)c(C(=O)O)cn(C3CC3)c12 | 2.5 µg/mL | 0.2 µg/mL (≈ 0.577 µM) | 0.4 µg/mL (≈ 1.15 µM) | 0.4 µg/mL (≈ 1.15 µM) | 0.8 µg/mL (≈ 2.31 µM) | 58 mg/kg | 2 mg/kg | 0.8 µg/mL (≈ 2.31 µM) | 0.4 µg/mL (≈ 1.15 µM) | 6.3 µg/mL (≈ 18.2 µM) | 12.5 µg/mL (≈ 36.1 µM) | 6.3 µg/mL (≈ 18.2 µM) | 0.8 µg/mL (≈ 2.31 µM) | 12.5 µg/mL (≈ 36.1 µM)
CC(C)NCC1CCN(c2c(F)cc3c(=O)c(C(=O)O)cn4c3c2OCC4C)C1 (configuration not stated) | – | 0.4 µg/mL (≈ 0.991 µM) | 0.2 µg/mL (≈ 0.496 µM) | 0.4 µg/mL (≈ 0.991 µM) | 0.8 µg/mL (≈ 1.98 µM) | 8 mg/kg | 2 mg/kg | 0.2 µg/mL (≈ 0.496 µM) | 3.1 µg/mL (≈ 7.68 µM) | 0.2 µg/mL (≈ 0.496 µM) | 0.05 µg/mL (≈ 0.124 µM) | 0.05 µg/mL (≈ 0.124 µM) | 0.4 µg/mL (≈ 0.991 µM) | 0.05 µg/mL (≈ 0.124 µM)
CC1COc2c(N3CCC(CN(C)C)C3)c(F)cc3c(=O)c(C(=O)O)cn1c23.Cl (configuration not stated) | 1 µg/mL | 0.2 µg/mL | 0.2 µg/mL | 0.4 µg/mL | 0.4 µg/mL | – | – | 3.1 µg/mL | 0.8 µg/mL | 0.05 µg/mL | 0.05 µg/mL | 0.2 µg/mL | 0.05 µg/mL | 0.4 µg/mL
Cl.O=C(O)c1cn(C2CC2)c2c([N+](=O)[O-])c(N3CCNCC3)c(F)cc2c1=O | – | 0.4 µg/mL | 0.2 µg/mL | 0.2 µg/mL | 0.8 µg/mL | 10 mg/kg | 3 mg/kg | 1.6 µg/mL | 3.1 µg/mL | 12.5 µg/mL | 12.5 µg/mL | 1.6 µg/mL | 0.4 µg/mL | 6.3 µg/mL
Cl.Nc1c(N2CCC(N)C2)c(F)cc2c(=O)c(C(=O)O)cn(C3CC3)c12 (configuration not stated) | 18 µg/mL | 0.1 µg/mL | 0.4 µg/mL | 0.2 µg/mL | 0.4 µg/mL | 50 mg/kg | 6 mg/kg | 1.6 µg/mL | 0.8 µg/mL | 3.1 µg/mL | 3.1 µg/mL | 3.1 µg/mL | 0.4 µg/mL | 3.1 µg/mL
CCNCC1CCN(c2cc3c(cc2F)c(=O)c(C(=O)O)cn3C2CC2)C1.Cl (configuration not stated) | 1 µg/mL | 0.05 µg/mL | 0.2 µg/mL | 0.4 µg/mL | 0.2 µg/mL | 35 mg/kg | – | 1.6 µg/mL | 0.8 µg/mL | 0.05 µg/mL | 0.2 µg/mL | 0.4 µg/mL | 0.013 µg/mL | 0.2 µg/mL
CCNCC1CCN(c2c(F)cc3c(=O)c(C(=O)O)cn(C4CC4)c3c2N)C1.Cl.Cl (configuration not stated) | 2.5 µg/mL | 0.8 µg/mL | 0.4 µg/mL | 0.4 µg/mL | 0.8 µg/mL | – | – | 3.1 µg/mL | 1.6 µg/mL | 0.2 µg/mL | 0.4 µg/mL | 0.8 µg/mL | 0.05 µg/mL | 0.2 µg/mL
CNCC1CCN(c2c(F)cc3c(=O)c(C(=O)O)cn(C4CC4)c3c2N)C1.Cl (configuration not stated) | 5 µg/mL | 1.6 µg/mL | 0.8 µg/mL | 3.1 µg/mL | 3.1 µg/mL | – | – | 6.3 µg/mL | 6.3 µg/mL | 0.4 µg/mL | 1.6 µg/mL | 1.6 µg/mL | 0.2 µg/mL | 1.6 µg/mL
CCNCC1CCN(c2c(F)cc3c(=O)c(C(=O)O)cn(C4CC4)c3c2[N+](=O)[O-])C1.Cl (configuration not stated) | – | 0.4 µg/mL | 0.4 µg/mL | 0.4 µg/mL | 0.8 µg/mL | – | – | 6.3 µg/mL | 1.6 µg/mL | 0.2 µg/mL | 0.1 µg/mL | 0.4 µg/mL | 0.1 µg/mL | 0.4 µg/mL
CC(C)NCC1CCN(c2cc3c(cc2F)c(=O)c(C(=O)O)cn3C2CC2)C1.Cl (configuration not stated) | – | 0.05 µg/mL | 0.1 µg/mL | 0.1 µg/mL | 0.2 µg/mL | 25 mg/kg | 4 mg/kg | 3.1 µg/mL | 0.8 µg/mL | 0.05 µg/mL | 0.025 µg/mL | 0.2 µg/mL | 0.025 µg/mL | 0.1 µg/mL
Cl.NC1CCN(c2c(F)cc3c(=O)c(C(=O)O)cn(C4CC4)c3c2[N+](=O)[O-])C1 (configuration not stated) | – | 0.4 µg/mL | 0.2 µg/mL | 0.2 µg/mL | 0.4 µg/mL | 30 mg/kg | 9 mg/kg | 1.6 µg/mL | 0.8 µg/mL | 1.6 µg/mL | 1.6 µg/mL | 0.8 µg/mL | 0.2 µg/mL | 1.6 µg/mL
